From ChEMBL document CHEMBL1152379, “Synthesis and evaluation of 3''- and 4''-deoxy and -fluoro analogs of the immunostimulatory glycolipid, KRN7000” (Bioorg Med Chem Lett, 2009) come the findings set out here.

Structures are written as SMILES.

Common to all, as to type: functional, cell-based
Test [1] relates to iNKT. The test is described as follows: Immunostimulatory activity in iNKT hybridoma 1.2 cells expressing TCR Vbeta8.2 assessed as IL2 level by ELISA. In outline:
(§1)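 Glycolipid pulsed at indicated amounts onto 1 × 10^5 A20 B lymphoma cells transfected to overexpress mouse CD1d, overnight. APCs washed, then cocultured with 2 × 10^5 Vα14 iNKT hybridoma cells (2H4 Vβ7, 1.2 Vβ8.2, 1.4 Vβ10) overnight. Supernatant IL-2 measured by ELISA as TCR-recognition readout. Dose-response curves, representative of three similar experiments.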

Test [2] relates to iNKT. The test is described as follows: Immunostimulatory activity in iNKT hybridoma 1.4 cells expressing TCR Vbeta10 assessed as IL2 level by ELISA. In short, it runs like this: as §1
On the technique in general: ELISA stands for enzyme-linked immunosorbent assay.

The subject of test [3] is iNKT. Nature of the test: Immunostimulatory activity in iNKT hybridoma 2H4 cells expressing TCR Vbeta7 assessed as IL2 level by ELISA. In short, it runs like this:
as §1

Regarding `CCCCCCCCCCCCCCCCCCCCCCCCCC(=O)N[C@@H](CO[C@H]1O[C@H](CO)[C@H](F)[C@H](O)[C@H]1O)[C@H](O)CCCCCCCCCCCCCCC`, the Activity entry with iNKT [1], in the test on iNKT [2] and with iNKT [3] was “Dose-dependent effect” in each case.
Consider `CCCCCCCCCCCCCCCCCCCCCCCCCC(=O)N[C@@H](CO[C@H]1O[C@H](CO)[C@H](O)[C@H](O)[C@H]1O)[C@H](O)[C@H](O)CCCCCCCCCCCCCC`, for which the Activity entry with iNKT [1], in the test on iNKT [2] and in the test with iNKT [3] was “Dose-dependent effect” throughout.
Consider `CCCCCCCCCCCCCCCCCCCCCCCCCC(=O)N[C@@H](CO[C@H]1O[C@H](CO)[C@H](O)[C@H](O)[C@H]1O)[C@H](O)CCCCCCCCCCCCCCC`, for which the Activity result in the test on iNKT [1], in the test on iNKT [2] and with iNKT [3] was “Dose-dependent effect” throughout.
For `CCCCCCCCCCCCCCCCCCCCCCCCCC(=O)N[C@@H](CO[C@H]1O[C@H](CO)[C@H](O)C[C@H]1O)[C@H](O)CCCCCCCCCCCCCCC`, the Activity entry with iNKT [1] and in the test with iNKT [3] was “Dose-dependent effect” in each case.
For the compound `CCCCCCCCCCCCCCCCCCCCCCCCCC(=O)N[C@@H](CO[C@H]1O[C@H](CO)[C@H](O)[C@H](F)[C@H]1O)[C@H](O)CCCCCCCCCCCCCCC`, the Activity entry in the test on iNKT [1] and with iNKT [3] was “Dose-dependent effect” throughout.
With `CCCCCCCCCCCCCCCCCCCCCCCCCC(=O)N[C@@H](CO[C@H]1O[C@H](CO)C[C@H](O)[C@H]1O)[C@H](O)CCCCCCCCCCCCCCC`, the Activity entry in the test on iNKT [1] and with iNKT [3] was “Dose-dependent effect” throughout.
